Source: ChEMBL document CHEMBL4145631, “Riluzole-Triazole Hybrids as Novel Chemical Probes for Neuroprotection in Amyotrophic Lateral Sclerosis” (ACS Med Chem Lett, 2018)
The source made the active and inactive calls. No rule for the calls is given here.

Legend:
Cortical neurone [1] = experiment: Neuroprotective activity against kainate-induced cell damage in mouse primary cortical neurons assessed as reduction in kainate-induced neurofilament loss by measuring increase in MAPK level at 1 uM pretreated followed by kainate challenge measured after 18 hrs by fluorescence assay; type: functional, cell-based; conditions: in the assay text read “MAP2” for “MAPK”
Summary of the method: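 Mouse primary cortical neurons cultured as previously described; dendritic processes stained with anti-MAP2 antibody. Cell-profile perimeter measured by image analysis, each condition normalized to kainate-only.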

Cortical neurone [2] = experiment: Neuroprotective activity against kainate-induced cell damage in mouse primary cortical neurons assessed as reversal of kainate-induced reduction in calcium flux by fura-2-AM dye based fluorescence assay; type: functional
Summary of the method: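 Mouse primary cortical neurons loaded with fura-2AM for 45 min, washed, then depolarized with 10 mM KCl to drive Ca2+ entry through voltage-gated calcium channels. Flux read on a plate-based system.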

Cortical neurone [3] = experiment: Neuroprotective activity against kainate-induced cell death in mouse primary cortical neurons by MTT assay; type: functional, cell-based
Cortical neurone [4] = experiment: Neuroprotective activity against kainate-induced cell death in mouse primary cortical neurons by cell counting method; type: functional, cell-based
Cortical neurone [5] = experiment: Neuroprotective activity against kainate-induced cell death in mouse primary cortical neurons by caspase activation method; type: functional, cell-based
Mus musculus [6] = species on record: Mus musculus; experiment: Neuroprotective activity against kainate-induced cell death in mouse primary motor neurons by MTT assay; type: functional
Mus musculus [7] = species on record: Mus musculus; experiment: Neuroprotective activity against kainate-induced cell death in mouse primary motor neurons by cell counting method; type: functional
Mus musculus [8] = species on record: Mus musculus; experiment: Neuroprotective activity against kainate-induced cell death in mouse primary motor neurons by caspase activation method; type: functional

For `N=c1sc2cc(OC(F)(F)F)ccc2n1CCn1cc(CCc2ccccc2)nn1`, the Activity (Cortical neurone [1]) was “inactive”, the Activity (Cortical neurone [2]) was “Active” and the Activity (Cortical neurone [3]) was “inactive”. The Activity (Cortical neurone [4]) was “inactive”, the Activity (Cortical neurone [5]) was “inactive” and the Activity (Mus musculus [6]) was “inactive”. For the same molecule, the Activity (Mus musculus [7]) was “inactive” and the Activity (Mus musculus [8]) was “inactive”.

For `N=c1sc2cc(OC(F)(F)F)ccc2n1CCn1cc(-c2ccccc2C(F)(F)F)nn1`, the Activity (Cortical neurone [1]) was “inactive”, the Activity (Cortical neurone [2]) was “Active” and the Activity (Cortical neurone [3]) was “inactive”. For the same molecule, the Activity (Cortical neurone [4]) was “inactive”, the Activity (Cortical neurone [5]) was “inactive” and the Activity (Mus musculus [6]) was “inactive”. For the same molecule, the Activity (Mus musculus [7]) was “inactive” and the Activity (Mus musculus [8]) was “inactive”.

With `CCCc1cn(CCn2c(=N)sc3cc(OC(F)(F)F)ccc32)nn1` the Activity (Cortical neurone [1]) was “inactive”, the Activity (Cortical neurone [2]) was “Active” and the Activity (Cortical neurone [3]) was “inactive”. For the same molecule, the Activity (Cortical neurone [4]) was “inactive”, the Activity (Cortical neurone [5]) was “inactive” and the Activity (Mus musculus [6]) was “inactive”. For the same molecule, the Activity (Mus musculus [7]) was “inactive” and the Activity (Mus musculus [8]) was “inactive”.

`N=c1sc2cc(OC(F)(F)F)ccc2n1CCn1cc(-c2cccc(N)c2)nn1` was tested, and the Activity (Cortical neurone [1]) was “inactive”, the Activity (Cortical neurone [2]) was “Active” and the Activity (Cortical neurone [3]) was “inactive”. The Activity (Cortical neurone [4]) was “inactive”, the Activity (Cortical neurone [5]) was “inactive” and the Activity (Mus musculus [6]) was “inactive”. For the same molecule, the Activity (Mus musculus [7]) was “inactive” and the Activity (Mus musculus [8]) was “inactive”.

`N=c1sc2cc(OC(F)(F)F)ccc2n1CCn1cc(-c2ccc(F)cc2F)nn1` was tested, and the Activity (Cortical neurone [1]) was “inactive”, the Activity (Cortical neurone [2]) was “Active” and the Activity (Cortical neurone [3]) was “inactive”. For the same molecule, the Activity (Cortical neurone [4]) was “inactive”, the Activity (Cortical neurone [5]) was “inactive” and the Activity (Mus musculus [6]) was “inactive”. The Activity (Mus musculus [7]) was “inactive” and the Activity (Mus musculus [8]) was “inactive”.

`N=c1sc2cc(OC(F)(F)F)ccc2n1CCn1cc(-c2ccc(C(=O)O)cc2)nn1` was tested, and the Activity (Cortical neurone [1]) was “Active”, the Activity (Cortical neurone [2]) was “Active” and the Activity (Cortical neurone [3]) was “inactive”. For the same molecule, the Activity (Cortical neurone [4]) was “inactive”, the Activity (Cortical neurone [5]) was “inactive” and the Activity (Mus musculus [6]) was “inactive”. The Activity (Mus musculus [7]) was “inactive” and the Activity (Mus musculus [8]) was “inactive”.

With `Cc1ccccc1-c1cn(CCn2c(=N)sc3cc(OC(F)(F)F)ccc32)nn1` the Activity (Cortical neurone [1]) was “inactive”, the Activity (Cortical neurone [2]) was “Active” and the Activity (Cortical neurone [3]) was “inactive”. The Activity (Cortical neurone [4]) was “inactive”, the Activity (Cortical neurone [5]) was “inactive” and the Activity (Mus musculus [6]) was “inactive”. The Activity (Mus musculus [7]) was “inactive” and the Activity (Mus musculus [8]) was “inactive”.

`N=c1sc2cc(OC(F)(F)F)ccc2n1CCn1cc(C2CC2)nn1` was tested, and the Activity (Cortical neurone [1]) was “inactive”, the Activity (Cortical neurone [2]) was “Active” and the Activity (Cortical neurone [3]) was “inactive”. For the same molecule, the Activity (Cortical neurone [4]) was “inactive”, the Activity (Cortical neurone [5]) was “inactive” and the Activity (Mus musculus [6]) was “inactive”. For the same molecule, the Activity (Mus musculus [7]) was “inactive” and the Activity (Mus musculus [8]) was “inactive”.

With `N=c1sc2cc(OC(F)(F)F)ccc2n1CCn1cc(-c2cccc(C(F)(F)F)c2)nn1` the Activity (Cortical neurone [1]) was “inactive”, the Activity (Cortical neurone [2]) was “Active” and the Activity (Cortical neurone [3]) was “inactive”. The Activity (Cortical neurone [4]) was “inactive”, the Activity (Cortical neurone [5]) was “inactive” and the Activity (Mus musculus [6]) was “inactive”. The Activity (Mus musculus [7]) was “inactive” and the Activity (Mus musculus [8]) was “inactive”.

In the case of `N=c1sc2cc(OC(F)(F)F)ccc2n1CCn1cc(-c2ccccc2F)nn1`, the Activity (Cortical neurone [1]) is reported as “inactive”, the Activity (Cortical neurone [2]) is reported as “Active” and the Activity (Cortical neurone [3]) is reported as “inactive”. The Activity (Cortical neurone [4]) was “inactive”, the Activity (Cortical neurone [5]) was “inactive” and the Activity (Mus musculus [6]) was “inactive”. For the same molecule, the Activity (Mus musculus [7]) was “inactive” and the Activity (Mus musculus [8]) was “inactive”.

For `Cn1cncc1-c1cn(CCn2c(=N)sc3cc(OC(F)(F)F)ccc32)nn1`, the Activity (Cortical neurone [1]) was “inactive”, the Activity (Cortical neurone [2]) was “Active” and the Activity (Cortical neurone [3]) was “inactive”. The Activity (Cortical neurone [4]) was “inactive”, the Activity (Cortical neurone [5]) was “inactive” and the Activity (Mus musculus [6]) was “inactive”. For the same molecule, the Activity (Mus musculus [7]) was “inactive” and the Activity (Mus musculus [8]) was “inactive”.

With `COc1ccccc1-c1cn(CCn2c(=N)sc3cc(OC(F)(F)F)ccc32)nn1` the Activity (Cortical neurone [1]) was “inactive”, the Activity (Cortical neurone [2]) was “Active” and the Activity (Cortical neurone [3]) was “inactive”. For the same molecule, the Activity (Cortical neurone [4]) was “inactive”, the Activity (Cortical neurone [5]) was “inactive” and the Activity (Mus musculus [6]) was “inactive”. The Activity (Mus musculus [7]) was “inactive” and the Activity (Mus musculus [8]) was “inactive”.
